In ChEMBL document CHEMBL4017487, “Design and Synthesis of γ- and δ-Lactam M1 Positive Allosteric Modulators (PAMs): Convulsion and Cholinergic Toxicity of an M1-Selective PAM with Weak Agonist Activity” (J Med Chem, 2017):
Residue numbers refer to the chain shown, from its start. Calls of active or inactive are those of the source. The calls are words filed in the database; no cut-off is given here.

Columns and labels:
[1] = Intrinsic clearance in human liver microsomes; assay type: ADME, microsome; conditions: read-out: CLH
[2] = Half life in rat at 2 mg/kg, po administered as single dose; assay type: ADME, organism-based; conditions: in vivo
Procedure, shortened: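 Rat, single oral dose of 2 mg/kg given as a suspension in 0.5% methylcellulose. Half-life taken after the oral dose.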

[3] = Clearance in dog at 0.1 mg/kg, iv administered as single bolus dose; assay type: ADME, organism-based, Canis lupus familiaris; conditions: in vivo
[4] = biological target: T1, Muscarinic acetylcholine receptor M1 (Rattus norvegicus, UniProt P08482); experiment: Positive allosteric modulation of muscarinic acetylcholine receptor M1 in Sprague-Dawley rat brain hippocampal slices assessed as increase in carbachol-induced firing rate at CA1 pyramidal neurons after 10 mins by electrophysiology method
T1 sequence (P08482 whole entry): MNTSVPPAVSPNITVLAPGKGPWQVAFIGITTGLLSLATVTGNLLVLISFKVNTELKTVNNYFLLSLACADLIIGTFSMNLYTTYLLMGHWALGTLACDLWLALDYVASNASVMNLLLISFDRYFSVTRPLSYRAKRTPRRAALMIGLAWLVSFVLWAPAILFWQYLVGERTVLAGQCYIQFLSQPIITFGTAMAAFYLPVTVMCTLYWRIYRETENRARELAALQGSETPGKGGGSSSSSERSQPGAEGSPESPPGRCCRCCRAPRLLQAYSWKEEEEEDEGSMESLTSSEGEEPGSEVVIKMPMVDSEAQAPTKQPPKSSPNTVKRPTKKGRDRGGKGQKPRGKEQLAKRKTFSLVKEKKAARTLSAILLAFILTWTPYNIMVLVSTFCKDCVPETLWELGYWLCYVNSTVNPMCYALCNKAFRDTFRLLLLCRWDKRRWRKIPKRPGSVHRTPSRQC
Procedure, shortened: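 Rat hippocampal slices; spontaneous action potentials recorded from CA1 pyramidal neurons, read as spike rate. Agonist mode has no carbachol; PAM mode uses an EC20 level of carbachol. Top concentration tested was 3 μM.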

[5] = biological target: T2, Muscarinic acetylcholine receptor M1 (Homo sapiens, UniProt P11229); experiment: Ratio of intrinsic activity at human muscarinic acetylcholine receptor M1 expressed in CHO cells by beta-arrestin recruitment assay to intrinsic activity at human muscarinic acetylcholine receptor M1 expressed in CHO cells assessed as increase in calcium mobilization; assay type: ADME, cell-based
T2 sequence (P11229 whole entry): T1 sequence (P08482 whole entry) with V5A, S254T, S309P, K320R, G337A, V413I

[6] = biological target: T2, Muscarinic acetylcholine receptor M1; experiment: Agonist activity at human muscarinic acetylcholine receptor M1 expressed in CHO cells at 30 uM by beta-arrestin recruitment assay relative to acetylcholine; assay type: cell-based
Mus musculus = experiment: Reversal of amphetamine-induced hyperlocomotion in C57BL/6 mouse assessed as decrease in total distance traveled at 0.3 to 3.2 mg/kg, sc pretreated for 30 mins followed by amphetamine dosing measured for 90 mins; assay type: functional, organism-based
Procedure, shortened: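 C57BL/6 mice, D-amphetamine-stimulated locomotor activity. Compound at 0.32, 1 and 3.2 mg/kg sc as a solution in 10/90 Cremophor/water. Plasma and brain exposures from a satellite group (N = 2/dose) at 1 h.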

Brain = experiment: Unbound brain concentration in amphetamine-induced hyperlocomotion C57BL/6 mouse at 1 mg/kg, sc measured after 1 hr by LC-MS/MS analysis; assay type: ADME, organism-based; conditions: in vivo
Procedure, shortened: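 Satellite group of C57BL/6 mice from the amphetamine-stimulated locomotor study, N = 2/dose at 0.32, 1 and 3.2 mg/kg. Dosed sc as a solution in 10/90 Cremophor/water. Unbound plasma and brain concentrations measured at T = 1 h.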

Plasma = experiment: Unbound plasma concentration in scopolamine-induced memory impairment Wistar rat model at 3.2 mg/kg, sc measured after 1.25 hrs by LC-MS/MS analysis; assay type: ADME, organism-based; conditions: in vivo
Procedure, shortened: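 Rats from a satellite group of the scopolamine (0.32 mg/kg) Morris water maze study, N = 2/dose. Dosed sc as a solution in 20% hydroxypropyl β-cyclodextrin. Compound concentrations measured in plasma only at T = 1.25 h.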

Rattus norvegicus [7] = experiment: Unbound Cmax in rat plasma at 5 mg/kg, po administered as single dose; assay type: ADME, organism-based; conditions: in vivo
Procedure, shortened: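 Rats (3/sex/dose) dosed orally once, 1 or 5 mg/kg as a 0.5% methylcellulose suspension.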

Rattus norvegicus [8] = experiment: Toxicity in rat assessed as unbound brain concentration at 45 mg/kg, po administered as single dose; assay type: organism-based; conditions: in vivo
Canis familiaris [9] = experiment: Unbound AUC (0 to 24 hrs) in dog plasma at 5 mg/kg, po administered as single dose using spray dried dispersion formulation; assay type: ADME, organism-based, Canis lupus familiaris; conditions: in vivo
Canis familiaris [10] = experiment: Cholinergic toxicity in dog assessed as emesis at 5 mg/kg, po administered as single dose using spray dried dispersion formulation after 1 to 4 hrs; assay type: organism-based, Canis lupus familiaris; conditions: in vivo
Procedure, shortened: (§1)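 Dog single oral dose escalation: 1/sex at 5 mg/kg for each formulation; 1 female at 15 mg/kg. Spray-dried dispersion: 23% drug loading with 0.5% methylcellulose and 100 mM citrate buffer. Clinical signs timed in approximate hours postdose; unbound plasma Cmax.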

Canis familiaris [11] = experiment: Cholinergic toxicity in dog assessed as ataxia at 5 mg/kg, po administered as single dose using spray dried dispersion formulation after 2 hrs; assay type: organism-based, Canis lupus familiaris; conditions: in vivo; procedure, shortened: as §1
Canis familiaris [12] = experiment: Cholinergic toxicity in dog assessed as circling behaviour at 5 mg/kg, po administered as single dose using spray dried dispersion formulation after 4.3 hrs; assay type: organism-based, Canis lupus familiaris; conditions: in vivo; procedure, shortened: as §1

Question: Which CLint scaled [1] does the source give for Cc1cc2c(cc1Cc1ccc(-c3cocn3)cc1)C(=O)N([C@H]1CCOC[C@@H]1O)C2 here?
Answer: < 8 mL/min/kg

Question: What about the half-life [2] of the same compound?
Answer: 6.7 h

Question: What about the clearance [3] of the same compound?
Answer: 1.7 mL/min/kg

Question: What about the Activity [4] of the same compound?
Answer: Dose-dependent effect

Question: And the Ratio [5]?
Answer: 1.4

Question: What about the Activity [6] of the same compound?
Answer: 50%

Question: What about the Activity (Mus musculus) of the same compound?
Answer: Active

Question: What about the “Drug uptake(free)” value (Brain) of the same compound?
Answer: 14 nM

Question: And the “Cp(f)” value (Plasma)?
Answer: 200 nM

Question: What about the fCmax (Rattus norvegicus [7]) of the same compound?
Answer: 313 nM

Question: And the Drug uptake(free) (Rattus norvegicus [8])?
Answer: 460 to 760 nM

Question: What about the fAUC (Canis familiaris [9]) of the same compound?
Answer: 3.85 µM·h

Question: What about the Activity (Canis familiaris [10]) of the same compound?
Answer: Toxic

Question: What about the Activity (Canis familiaris [11]) of the same compound?
Answer: Toxic

Question: What about the Activity (Canis familiaris [12]) of the same compound?
Answer: Toxic
